This is an account of results in ChEMBL document CHEMBL2417403, “N-terminal guanidinylation of TIPP (Tyr-Tic-Phe-Phe) peptides results in major changes of the opioid activity profile” (Bioorg Med Chem Lett, 2013).

Assay [1] has as its target Delta-type opioid receptor (Mus musculus) (UniProt P32300). Kind of assay: Partial agonist activity at delta opioid receptor in mouse vas deferens assessed as inhibition of electrically-stimulated muscle contraction. The essentials: (§1)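 Mouse vas deferens bioassay, delta-representative tissue. Agonist potency was expressed as IC₅₀ and antagonist activity as a Ke value.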

Assay [2] has as its target Mu-type opioid receptor (Cavia porcellus, UniProt P97266). Kind of assay: Agonist activity at mu opioid receptor in guinea pig ileum assessed as […] of electrically-stimulated muscle contraction. Type of assay: tissue-based.
The target in assay [3] is Delta-type opioid receptor (Rattus norvegicus, UniProt P33533). Kind of assay: Displacement of [3H]DSLET from delta opioid receptor in rat brain membranes. Type of assay: cell membranes. In a few lines:
(§2)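 Competitive displacement of tritiated radioligands, with affinities reported as Ki. Mu sites were labelled with [³H]DAMGO and delta sites with [³H]DSLET, both on rat brain membranes. Kappa sites were labelled with [³H]U69,593 on guinea pig brain membranes.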
A general note: In a radioligand displacement assay an active substance lowers the binding of a labelled ligand.

Assay [4] deals with Delta-type opioid receptor (Mus musculus) (UniProt P32300). Kind of assay: Antagonist activity at delta opioid receptor in mouse vas deferens assessed as inhibition of electrically-stimulated muscle contraction. The essentials:
as §1

Assay [5] concerns the target Kappa-type opioid receptor (Cavia porcellus, UniProt P41144). Kind of assay: Displacement of [3H]U69,593 from kappa opioid receptor in guinea pig brain membranes. In kind it is cell membranes, Membrane. In a few lines:
as §2

Assay [6] in a line: Selectivity ratio of Ki for kappa opioid receptor in guinea pig brain membranes to Ki for delta opioid receptor in rat brain membranes. In kind it is cell membranes.
The species named for another assay is Rattus norvegicus. Kind of assay: Selectivity ratio of Ki for mu opioid receptor in rat brain membranes to Ki for delta opioid receptor in rat brain membranes. In kind it is cell membranes.
Assay [7] addresses Mu-type opioid receptor (Rattus norvegicus, UniProt P33535). Kind of assay: Displacement of [3H]DAMGO from mu opioid receptor in rat brain membranes. Type of assay: cell membranes. The essentials:
as §2

The target of assay [8] is mu/kappa opioid receptor (Cavia porcellus) (UniProt P41144+P97266). Kind of assay: Partial agonist activity at mu/kappa opioid receptor in guinea pig ileum assessed as inhibition of electrically-stimulated muscle contraction. Type of assay: tissue-based.

SMILES strings stand for the structures. pIC50, pKi: −log10 of the molar value. Where a SMILES comes first, the peptide text is derived from it.

Chain of Delta-type opioid receptor (Mus musculus) (P32300 whole entry): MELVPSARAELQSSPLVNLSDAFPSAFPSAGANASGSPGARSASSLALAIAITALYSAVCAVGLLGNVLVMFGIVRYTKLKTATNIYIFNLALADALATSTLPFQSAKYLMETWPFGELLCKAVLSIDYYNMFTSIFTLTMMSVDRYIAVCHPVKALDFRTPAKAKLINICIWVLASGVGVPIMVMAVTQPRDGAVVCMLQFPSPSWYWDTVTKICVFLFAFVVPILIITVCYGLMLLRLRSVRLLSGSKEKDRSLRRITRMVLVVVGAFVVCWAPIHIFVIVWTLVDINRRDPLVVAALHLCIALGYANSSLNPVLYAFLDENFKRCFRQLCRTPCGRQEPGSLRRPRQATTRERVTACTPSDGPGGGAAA
Chain of Mu-type opioid receptor (Cavia porcellus, UniProt P97266) (P97266 whole entry): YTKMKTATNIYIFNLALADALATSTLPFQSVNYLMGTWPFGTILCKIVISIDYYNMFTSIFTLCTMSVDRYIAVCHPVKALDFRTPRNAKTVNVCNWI
Chain of mu/kappa opioid receptor (Cavia porcellus) (P41144 whole entry, looked up): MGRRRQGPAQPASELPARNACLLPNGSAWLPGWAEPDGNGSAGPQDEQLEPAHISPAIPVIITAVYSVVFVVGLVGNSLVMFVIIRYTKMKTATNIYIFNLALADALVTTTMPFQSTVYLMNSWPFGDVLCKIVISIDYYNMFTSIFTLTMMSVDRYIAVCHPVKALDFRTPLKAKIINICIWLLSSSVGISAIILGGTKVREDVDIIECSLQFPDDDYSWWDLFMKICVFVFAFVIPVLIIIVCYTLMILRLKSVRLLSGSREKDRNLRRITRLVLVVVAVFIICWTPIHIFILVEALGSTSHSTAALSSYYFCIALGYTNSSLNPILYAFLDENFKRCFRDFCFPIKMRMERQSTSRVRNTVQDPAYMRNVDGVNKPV
Chain of mu/kappa opioid receptor (Cavia porcellus) (P97266 whole entry, looked up): as the sequence (P97266 whole entry) above
Chain of Kappa-type opioid receptor (P41144 whole entry): as the sequence (P41144 whole entry, looked up) above
Chain of Delta-type opioid receptor (P33533 whole entry): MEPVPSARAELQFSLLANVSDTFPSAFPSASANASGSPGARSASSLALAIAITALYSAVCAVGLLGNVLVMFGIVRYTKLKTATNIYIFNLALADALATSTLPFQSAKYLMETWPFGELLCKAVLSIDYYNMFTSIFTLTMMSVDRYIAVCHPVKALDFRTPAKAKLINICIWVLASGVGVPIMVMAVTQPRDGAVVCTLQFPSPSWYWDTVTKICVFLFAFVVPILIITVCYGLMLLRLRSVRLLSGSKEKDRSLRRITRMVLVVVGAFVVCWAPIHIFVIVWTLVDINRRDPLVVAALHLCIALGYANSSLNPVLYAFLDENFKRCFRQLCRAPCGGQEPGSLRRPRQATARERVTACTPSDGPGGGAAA
Chain of Mu-type opioid receptor (Rattus norvegicus, UniProt P33535) (P33535 whole entry): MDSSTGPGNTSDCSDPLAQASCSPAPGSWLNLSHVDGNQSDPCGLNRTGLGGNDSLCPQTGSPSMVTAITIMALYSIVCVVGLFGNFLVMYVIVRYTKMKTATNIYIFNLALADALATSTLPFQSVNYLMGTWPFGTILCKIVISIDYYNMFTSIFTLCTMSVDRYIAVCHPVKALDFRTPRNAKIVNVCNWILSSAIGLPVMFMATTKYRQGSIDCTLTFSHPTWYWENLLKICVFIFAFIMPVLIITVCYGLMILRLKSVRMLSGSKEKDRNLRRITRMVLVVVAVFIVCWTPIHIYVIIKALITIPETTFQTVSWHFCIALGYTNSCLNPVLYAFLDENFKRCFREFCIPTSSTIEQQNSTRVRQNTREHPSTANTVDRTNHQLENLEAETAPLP

As for `Cc1cc(O)cc(C)c1C[C@H](N)C(=O)N1Cc2ccccc2C[C@H]1CN[C@@H](CCCCN)C(=O)N[C@@H](Cc1ccccc1)C(N)=O`, the IC35 in assay [1] was found to be 23.2 nM. With `Cc1cc(O)cc(C)c1C[C@H](NC(=N)N)C(=O)N1Cc2ccccc2C[C@H]1C(=O)N[C@@H](Cc1ccccc1)C(=O)N[C@@H](Cc1ccccc1)C(=O)O`, in assay [1], the IC35 came out at 1.57 nM. What is called pIC50 is the negative decadic logarithm of the IC50, by convention in mol/L. Usually pKi stands for −log10 of the Ki, conventionally taken in molar units. As for `Cc1cc(O)cc(C)c1C[C@H](N)C(=O)N1Cc2ccccc2C[C@H]1C(=O)N[C@@H](CCCCN)C(=O)N[C@@H](Cc1ccccc1)C(N)=O` (HELM PEPTIDE1{[Cc1cc(O)cc(C)c1C[C@H](N)C(=O)[*:2]].[Tic].K.F.[am]}$$$$V2.0), on Mu-type opioid receptor [2], the pIC50 was 7.78. The pKi in assay [3] is 9.51; in assay [5] it was 8.65; on Mu-type opioid receptor [7] it was 7.71. In addition, in assay [4], the Ke was found to be 2.18 nM. Moreover, the Ratio Ki in assay [6] came out at 7; in the assay listed under Rattus norvegicus it was 63. Regarding `Cc1cc(O)cc(C)c1C[C@H](NC(=N)N)C(=O)N1Cc2ccccc2C[C@H]1C(=O)O`, the Imax in assay [1] and in assay [8] was 50% in each case. Turning to `N=C(N)N[C@@H](Cc1ccc(O)cc1)C(=O)N1Cc2ccccc2C[C@H]1CN[C@@H](Cc1ccccc1)C(=O)N[C@@H](Cc1ccccc1)C(=O)O`, the Imax in assay [1] amounted to 50%. `Cc1cc(O)cc(C)c1C[C@H](NC(=N)N)C(=O)N1Cc2ccccc2C[C@H]1CN[C@@H](CCCCN)C(=O)N[C@@H](Cc1ccccc1)C(N)=O`: the IC35 in assay [1] came out at 7.35 nM. `Cc1cc(O)cc(C)c1C[C@H](N)C(=O)N1Cc2ccccc2CC1CN[C@@H](Cc1ccccc1)C(=O)N[C@@H](Cc1ccccc1)C(N)=O` (some centres not stated): the pIC50 at Mu-type opioid receptor [2] was 8.11. In addition, the Ke in assay [4] was 0.537 nM. For the molecule `N[C@@H](Cc1ccc(O)cc1)C(=O)N1Cc2ccccc2C[C@H]1C(=O)N[C@@H](Cc1ccccc1)C(=O)N[C@@H](Cc1ccccc1)C(=O)O` (HELM PEPTIDE1{Y.[Tic].F.F}$$$$V2.0), the Ke in assay [4] came to 480 nM.

Turning to `N=C(N)N[C@@H](Cc1ccc(O)cc1)C(=O)N1Cc2ccccc2C[C@H]1C(=O)N[C@@H](Cc1ccccc1)C(=O)N[C@@H](Cc1ccccc1)C(=O)O`, the Imax in assay [1] was determined as 33%.
